The list is not random: actives were taken first. Their share in the collection is about 1.4%.
thrombin 1536 = inhibitors of human thrombin; alpha-thrombin, Boc-VPR-AMC fluorogenic substrate cleavage; P00734; 220,000 compounds, 0.26% hits; inhibition, % at 5 µM;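 active = inhibition at or above 40%; inactive = inhibition below 40%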
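Material: human alpha-thrombin enzyme / Medium: pH 7.5 Tris (50 mM) with NaCl 150 mM, Tween 20 0.05% / Compound: single-point dosing at 5 µM, 0.2% DMSO / Incubation: enzyme reaction carried out at room temperature / Detection: AMC fluorescence, 355/460 nm / Read-out basis: percent inhibition scaled between no-compound controls and no-enzyme blanks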
KLK5 inh = kallikrein 5 (human) inhibition. inhibition, % at 5 µM. recombinant hK5, fluorogenic AMC substrate cleavage. Q9Y337. 210,000 compounds, 0.59% hits. AID 873;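 active = inhibition of 40% or more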
Calpain2 inh = calpain II (pig) inhibition | purified calpain II, fluorogenic peptide substrate, 30 min | inhibition, % at 16 µM | 220,000 compounds, 0.37% hits | AID 1236;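 active = inhibition above about 50%, limit read from the data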
FXIIa inh 1536 = blocks human coagulation factor XIIa protease activity. inhibition, % at 5 µM. AID 800. 220,000 compounds, 0.3% hits. P00748. purified FXIIa, Boc-QGR-AMC fluorogenic substrate, 2 h; in the data active = inhibition above about 40%
FXIa inh 1536 = blocks human coagulation factor XIa protease activity. P03951. inhibition, % at 5 µM. 220,000 compounds, 0.14% hits. purified FXIa, Boc-Glu-Ala-Arg-AMC fluorogenic substrate;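 active = inhibition of at least 40%; inactive = inhibition below 40%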;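 note: fluorescence of freed AMC excited at 355 nm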
Target sequence (P03951 19-387 limits assumed): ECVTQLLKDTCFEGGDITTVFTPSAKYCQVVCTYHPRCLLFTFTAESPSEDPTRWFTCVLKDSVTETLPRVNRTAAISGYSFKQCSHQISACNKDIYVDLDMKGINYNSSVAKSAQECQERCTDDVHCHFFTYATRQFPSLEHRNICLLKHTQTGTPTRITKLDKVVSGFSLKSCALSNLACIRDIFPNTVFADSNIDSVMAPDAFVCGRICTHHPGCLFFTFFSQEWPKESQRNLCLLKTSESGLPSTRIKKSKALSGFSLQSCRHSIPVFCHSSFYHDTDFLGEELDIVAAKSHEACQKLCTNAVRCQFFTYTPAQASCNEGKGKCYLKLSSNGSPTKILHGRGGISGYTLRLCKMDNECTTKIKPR
Target sequence (P03951 388-625 limits assumed): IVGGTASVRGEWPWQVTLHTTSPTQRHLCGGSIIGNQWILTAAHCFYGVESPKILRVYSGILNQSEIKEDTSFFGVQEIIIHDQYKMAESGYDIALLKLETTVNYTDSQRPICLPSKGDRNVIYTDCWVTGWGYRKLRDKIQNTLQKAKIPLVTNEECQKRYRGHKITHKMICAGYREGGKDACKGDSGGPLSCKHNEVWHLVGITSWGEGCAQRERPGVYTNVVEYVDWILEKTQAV
Large screens that a line does not name were inactive.

O=C(/C=C/c1cccc(Br)c1)Nc1nn[nH]n1	none
Cc1cc(N2CCN(C)CC2)nc2ccc(NC(=S)NCc3cccs3)cc12	none
O=C(CSc1nc2ccccc2s1)NC1CCCC1	FXIIa inh 1536 42
CCC(C)(C)NC(=O)CN(Cc1ccccc1Cl)C(=O)CCC(=O)Nc1cc(C)ccn1	none
C=CCn1cc(C(=O)NCc2ccc3c(c2)OCO3)c(=O)c2cc(S(=O)(=O)N(CC)CC)ccc21	thrombin 1536 42
CCOC(=O)c1[nH]c(C)c(C(=O)Nc2ccc(C)cc2C)c1C	KLK5 inh 80
CCOC(=O)C(C)/C(C)=N\Nc1ccc([N+](=O)[O-])cc1[N+](=O)[O-] (stereo unspecified)	Calpain2 inh 52 (no result: KLK5 inh)
CCn1nnnc1SCC(=O)Nc1ccc2c(c1)OCO2	none
Cc1cccc(NC(=O)c2ccc(C3SCC(=O)N3CCc3ccccc3)cc2)c1C (stereo unspecified)	none
N#Cc1c(/N=C/c2ccco2)sc2c1CCC2	thrombin 1536 104
O=C1c2cccnc2C(Nc2ccc(Br)cc2Br)N1Cc1cccs1 (stereo unspecified)	none
CN(c1ncc(C(F)(F)F)cc1Cl)N1C(=O)c2cccc([N+](=O)[O-])c2C1=O	KLK5 inh 47
COC(=O)c1c(C)oc(C)c(C(=O)OC)c1=O	KLK5 inh 74
Cc1ccc(Cl)cc1N1CCN(C(=O)Cc2cn(C)c3ccccc23)CC1	Calpain2 inh 55
Cc1ccc(NC(=O)COC(=O)C2(c3ccc(Cl)cc3)CCCC2)cc1	none
COc1cccc(NC(=O)CN(C)CC(=O)Nc2ccc(Cl)cc2[N+](=O)[O-])c1	Calpain2 inh 55.1
Cc1ccc(N2CC(C(=O)N/N=C/c3cccc([N+](=O)[O-])c3)CC2=O)cc1 (stereo unspecified)	thrombin 1536 103.7
O=C(NCc1ccccc1)C(=O)Nc1nccs1	none
CNC(=O)CSc1nnc(SCCC(=O)O)s1	none
CCOC(=O)CN1C(=O)CN(c2ccc(C)c(C)c2)C1=O	none
C=CC(=O)NC(NC(=O)C=C)c1ccccc1F	none
CCOC(=O)C1CN(S(=O)(=O)c2ccccc2)C1	none
CC1=C(C(=O)OCC2CCCO2)C(c2ccc(C)o2)C2=C(CC(c3ccc(N(C)C)cc3)CC2=O)N1 (stereo unspecified)	Calpain2 inh 99
Cc1cccc(N2C(=O)CSC23CCCCC3)c1	none
COc1ccc(N2CC(C(=O)Nc3ccc(S(=O)(=O)Nc4nc(C)cc(C)n4)cc3)CC2=O)cc1 (stereo unspecified)	none
O=C(NCC(=O)N1CCN(S(=O)(=O)/C=C/c2ccccc2)CC1)c1ccc(Cl)cc1	none
COc1ccc(Nc2c(-c3ccc(C)cc3)nc3cnccn23)cc1	Calpain2 inh 75
Cc1ccnc(NS(=O)(=O)c2ccc(NC(=O)c3ccc(S(=O)(=O)N4CCCC4)cc3)cc2)n1	none
CCC(=O)Nc1ccc2c(c1)ncn2-c1ccc(C)cc1	none
Cc1ccc(N(C(=O)Cc2cccs2)C(C(=O)NC2CCCC2)c2ccncc2)cc1 (stereo unspecified)	none
O=C1c2cccc3cccc(c23)C(=O)N1CCCN1CCN(c2ccc(F)cc2)CC1	Calpain2 inh 54 (no result: thrombin 1536)
O=c1oc(-c2ccccc2NS(=O)(=O)c2ccc3ccccc3c2)nc2ccccc12	KLK5 inh 59
CCC(=O)C1=C(N2CCCC2)CC(C)(C)CC1=O	KLK5 inh 47.4
CCN(CC)C(=O)Cn1cc(C(=O)C(=O)NCCCn2ccnc2)c2ccccc21	thrombin 1536 95
Cn1c(N)c(C(=O)COC(=O)C2(c3ccc(Cl)cc3)CCCC2)c(=O)n(C)c1=O	none
CCOC(=O)C(C)n1cnc2sc3c(c2c1=O)CCC3 (stereo unspecified)	KLK5 inh 40.5
COc1ccc2nc3cccc(OC)c3nc2c1	none
COCCCNC(=O)Cc1coc2ccc3ccccc3c12	none
CC(C)Nc1nnc(Sc2ccc(Cl)cc2[N+](=O)[O-])s1	Calpain2 inh 71
CC(Sc1nncn1C)C(=O)NCc1ccc2c(c1)OCO2 (stereo unspecified)	thrombin 1536 77.2
O=C(c1cc(COc2c(F)cccc2F)on1)N1CCC(c2ccccc2Cl)C1 (stereo unspecified)	Calpain2 inh 55 (no result: KLK5 inh)
Cc1ncsc1CCOC(=O)C12CC3CC(CC(C3)C1)C2	Calpain2 inh 67
CCN1CCc2c(sc(NC(=O)Nc3ccc(Cl)c(Cl)c3)c2C(N)=O)C1	none
CN(C)C(CNC(=O)CSc1nnc(-c2ccco2)o1)c1ccccc1 (stereo unspecified)	KLK5 inh 74
COc1ccc(/C(N)=N/OC(=O)Cc2ccccc2[N+](=O)[O-])cc1	Calpain2 inh 56.7
CCC(C)(C)n1nnnc1C(c1cc(OC)ccc1OC)N1CCN(Cc2ccccc2)CC1 (stereo unspecified)	none
Cc1cc(C)nc(NC(=O)c2ccc([N+](=O)[O-])o2)n1	none
CCCOc1cccc(C(=O)N(Cc2ccco2)C2CCS(=O)(=O)C2)c1 (stereo unspecified)	thrombin 1536 57
CSc1nc(-c2ccccc2)nc(N2CCCC2)c1C(C)=O	none
Cc1ccc(C(=O)NC(=S)NCc2cccnc2)cc1C	none
CCN(CC(O)Cn1c2ccccc2c2ccccc21)S(=O)(=O)c1ccc(F)cc1 (stereo unspecified)	Calpain2 inh 69
CC(C)(C)c1ccc(S(=O)(=O)N2CCN(c3ncccn3)CC2)cc1	none
Cn1c(=O)c2c(nc(SCCCC#N)n2Cc2c(F)cccc2Cl)n(C)c1=O	none
Cc1nc(SCC(=O)NC(C)c2ccccc2)c2oc3ccccc3c2n1 (stereo unspecified)	Calpain2 inh 57
CSc1nc(-c2ccccc2)nn1S(=O)(=O)c1ccc(Cl)cc1	none
Cc1cccc(N=C2NC(=O)/C(=C\c3cccs3)S2)c1	none
COC(=O)[C@@H]1C[C@@H]2CC[C@@H](O)C[C@@H]2N1Cc1ccc(N2CCN(C)CC2)cc1	none
CC(=O)Nc1ccc(S(=O)(=O)Nc2cccc3[nH]ncc23)cc1	Calpain2 inh 51
Cc1ccc(-c2cc(C(=O)Nc3ccc(S(=O)(=O)Nc4cc(C)on4)cc3)c3ccccc3n2)c(C)c1	FXIIa inh 1536 72
O=C(Cn1c(CO)nc2ccccc21)Nc1cc(C(F)(F)F)ccc1N1CCOCC1	none
Cc1ccc(CNC(=O)c2ccc(Cn3nc(C)c(Cl)c3C)o2)cc1	none
CCOC(=O)c1cc(NC(=O)N2CCCc3ccccc32)c(C)nc1C	none
COc1ccc(N2C(N)=C(C#N)C(c3cccnc3)C3=C2CC(C)(C)CC3=O)cc1 (stereo unspecified)	KLK5 inh 51
CCOC(=O)c1[nH]c(C)c(C(=O)Nc2ccc(C)c(C)c2)c1C	none
Cc1c(O)ccc(C(=O)CN2C(=O)c3ccccc3C2=O)c1O	Calpain2 inh 78.3
Cc1ccc(-c2ccc([C@H]3[C@@H]4C=CCC[C@@]4(C)C(=O)N3Cc3ccccc3)c(F)c2)cc1	Calpain2 inh 66
CC(C)(C)NC(=O)NC(=O)CN1CCN(c2ccccc2)CC1	none
O=C(Nc1ccccc1Cl)C1CC(=O)N(c2ccccc2)C1 (stereo unspecified)	FXIIa inh 1536 41
O=C(CSc1ccc2nnc(-c3ccncc3)n2n1)Nc1nccs1	Calpain2 inh 65
CCOC(=O)N1CCN(c2c(NCc3ccccn3)c(=O)c2=O)CC1	KLK5 inh 40

From PubChem BioAssay
